An excerpt weighted towards active compounds, which were near 1.6% of everything screened.
PKA-R1A act: PKA-R1A complex activation. P00514+P68181. PKA-R1A dissociation, Cy5-IP20 fluorescence polarization; scaled: DMSO 0%, 113 µM cGMP 100%. activation, % at 11.4 µM. 340,000 tested, 0.083% active;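 active = percent activation above the mean of all tested compounds plus 3 SD, cut at about 19% in these data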;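 note: higher means more PKAc released from R1A so a rise in polarization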
PKA-R2B activ: PKA-R2B complex activation. P22694+P31323. PKA-R2B holoenzyme dissociation, Cy5-IP20 fluorescence polarization; R2B truncated from residue 108, S112A mutant; 0% DMSO only, 100% 113 µM cGMP. activation, % at 11.4 µM. 340,000 tested, 0.079% active. AID 504700;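 active = activation above a cutoff set at the mean over all compounds plus 3 SD, cut at about 18% in these data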;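 note: higher means more holoenzyme dissociation and a rise in polarization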
NR2E3 ag-1: activates human photoreceptor nuclear receptor NR2E3; 320,000 tested, 0.12% active; inhibition of corepressor binding, % at 4.78 µM; GST-NR2E3/biotin-RetCOR TR-FRET, 1536-well; Q9Y5X4;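 active = percent inhibition above the cutoff of mean plus 3 SD of all tested compounds, set per screening campaign, cut at about 20% in these data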;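 note: 0% = DMSO wells and 100% = biotin wells as full block of FRET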
Target sequence (Q9Y5X4 whole entry, looked up): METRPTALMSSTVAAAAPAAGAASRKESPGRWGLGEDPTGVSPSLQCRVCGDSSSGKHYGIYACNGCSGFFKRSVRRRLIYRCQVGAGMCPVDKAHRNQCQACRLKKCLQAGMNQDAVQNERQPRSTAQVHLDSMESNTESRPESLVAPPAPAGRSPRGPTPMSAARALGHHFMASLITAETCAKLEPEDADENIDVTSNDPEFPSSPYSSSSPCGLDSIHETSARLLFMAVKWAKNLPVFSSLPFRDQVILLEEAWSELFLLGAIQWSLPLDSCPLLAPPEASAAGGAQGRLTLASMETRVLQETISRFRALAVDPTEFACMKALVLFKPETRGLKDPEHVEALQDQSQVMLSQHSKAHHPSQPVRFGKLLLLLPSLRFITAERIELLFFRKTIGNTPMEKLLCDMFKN
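System: GST-tagged NR2E3 plus biotinylated RetCOR corepressor; Amount: 1.35 nM GST-tagged NR2E3 final; Dosing: single nominal compound dose of 4.8 µM; Schedule: 5 h incubation at 4 °C; Technique: TR-FRET with europium anti-GST and streptavidin-D2, 340 nm excitation; Controls: biotin wells as high control, 0.6% DMSO wells as low control.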
Rev-erbA mod: modulates human Rev-erb alpha binding to DNA; Rev-erbα–FITC-DNA binding, fluorescence polarization, 90 min; 370,000 tested, 0.79% active; activity, % at 10 µM; P20393;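 active = activity above about 14%, limit read from the data; passing the limit was not always enough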;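 note: 0% = DMSO wells with 35 nM protein and 100% = DMSO wells with 750 nM protein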
PG9 Ab binder: PG9 antibody binding by small molecule. TR-FRET gp120-PG9 antibody binding. inhibition, % at 6.7 µM. 360,000 tested, 0.43% active. AID 624416; in the data active = inhibition above about 8.5%
NR2E3 ag-2: human photoreceptor-specific nuclear receptor agonism; AID 602229; CHO-S Gal4-NCOR/VP16-NR2E3 two-hybrid, luciferase; 360,000 tested, 0.35% active; Q9Y5X4; inhibition of corepressor binding, % at 3.98 µM;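 active = inhibition above the mean of all tested compounds plus 3 SD, cut at about 70% in these data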;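 note: 0% = DMSO with NR2E3 transfected cells and 100% = cells lacking NR2E3 construct; higher means lower luciferase signal from less NR2E3 corepressor binding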
Rev-erbA confirm: confirmation of modulators of human Rev-erb alpha DNA binding | 3,000 tested, 61% active | Rev-erb alpha FITC-DNA binding, fluorescence polarization, 90 min | AID 1259319 | activation, % at 25 µM | shares compounds with Rev-erbA mod;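 active = activation at or above a set limit, or at least 3 SD above the negative control mean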;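 note: 0% = 35 nM protein with DMSO and 100% = 750 nM protein high control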
RORg DNA counter: RORgamma DNA-binding activity, dose-response counter-screen. AID 1259320. shares compounds with Rev-erbA mod. purified RORgamma protein-FITC-DNA binding, fluorescence polarization. 910 tested, 8% active. IC50, µM;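 active = Compounds whose fitted half-maximal concentration for disrupting protein-DNA binding is below 10 micromolar; the record names Rev-erb in its text, so the target is in doubt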
* = called active by the depositor.

Results for Cc1ccc2cc(/C=C(\C#N)C(N)=O)c(N3CCCCC3)nc2c1 ?
PKA-R1A act: -13; PKA-R2B activ: -7; NR2E3 ag-1: 5; Rev-erbA mod: 4; PG9 Ab binder: 0; NR2E3 ag-2: -6

What do the screens show for `COc1ccc(-c2nc(-c3cccs3)c(-c3cccs3)[nH]2)cc1OC`?
PKA-R1A act: -4; PKA-R2B activ: -9; NR2E3 ag-1: 6; Rev-erbA mod: 44*; PG9 Ab binder: 7; NR2E3 ag-2: -15; Rev-erbA confirm: 64*; RORg DNA counter: >40

Results for C=CCN1C(=O)c2cccc3c(N4CCCCC4)ccc(c23)C1=O ?
PKA-R1A act: -7; PKA-R2B activ: 7; NR2E3 ag-1: 3; Rev-erbA mod: 19*; PG9 Ab binder: 1; NR2E3 ag-2: -7; Rev-erbA confirm: 24*

What do the screens show for `Cc1c2oc3c(C)ccc(C(=O)OC(C)C4NC(=O)C(C(C)C)N(C)C(=O)CN(C)C(=O)C5CCCN5C(=O)C(C(C)C)NC4=O)c3nc-2c(C(=O)OC(C)C2NC(=O)C(C(C)C)N(C)C(=O)CN(C)C(=O)C3CCCN3C(=O)C(C(C)C)NC2=O)c(N)c1=O` (configuration not stated)?
Rev-erbA mod: -8

What do the screens show for `Cc1cc(C)cc(NC(=O)Cn2nnc(C(=O)NCc3ccc4c(c3)OCO4)c2N)c1`?
PKA-R1A act: -1; PKA-R2B activ: 2; NR2E3 ag-1: 1; Rev-erbA mod: 9; PG9 Ab binder: -1; NR2E3 ag-2: 1

How did CCOC(=O)c1nn(-c2ccccc2)c(=O)cc1OCC(=O)Nc1cc(C)ccc1OC do in these assays?
PKA-R1A act: -3; PKA-R2B activ: 7; NR2E3 ag-1: -3; Rev-erbA mod: 48*; PG9 Ab binder: 1; NR2E3 ag-2: -6; Rev-erbA confirm: 13

How did COc1cc(OC)cc(C(=O)OCc2cc3ccccc3[nH]c2=O)c1 do in these assays?
PKA-R1A act: -8; PKA-R2B activ: -10; NR2E3 ag-1: 0; Rev-erbA mod: 57*; PG9 Ab binder: 3; NR2E3 ag-2: 8; Rev-erbA confirm: 50*; RORg DNA counter: >40

Results for C=CCNC(=O)c1ccc(-c2nc(-c3ccccc3)cs2)cc1 ?
PKA-R1A act: -7; PKA-R2B activ: 4; NR2E3 ag-1: 3; Rev-erbA mod: 3; PG9 Ab binder: -1; NR2E3 ag-2: -151

What do the screens show for `CS(=O)(=O)c1ccc2nc(NC(=O)c3cc(-c4ccccc4)nn3-c3ccccc3)sc2c1`?
PKA-R1A act: 2; PKA-R2B activ: -3; NR2E3 ag-1: 0; Rev-erbA mod: 42*; PG9 Ab binder: 0; NR2E3 ag-2: 1; Rev-erbA confirm: 19*

What do the screens show for `Cc1ccc(NC(=O)C2CCN(c3nnc(-n4cccc4)s3)CC2)cc1C`?
Rev-erbA mod: 4

Results for c1ccc(-c2nc(-c3ccncc3)no2)cc1 ?
PKA-R1A act: -4; PKA-R2B activ: -1; NR2E3 ag-1: 0; Rev-erbA mod: 1; PG9 Ab binder: -2; NR2E3 ag-2: -59

How did Cc1nc(N2CCC(C)CC2)c2c(C)c(C(=O)Nc3cccc(C(F)(F)F)c3)sc2n1 do in these assays?
PKA-R1A act: -10; PKA-R2B activ: -1; NR2E3 ag-1: -4; Rev-erbA mod: 0; PG9 Ab binder: 0; NR2E3 ag-2: 11

Results for COc1ccc(-c2ccc3c(c2)c(Sc2ccccc2)c(-c2ccccc2)n3C)cc1 ?
Rev-erbA mod: 3; PG9 Ab binder: 1; NR2E3 ag-2: -4

Results for COC1=C/C(=C/c2c(N)n3cc(C)sc3nc2=O)C=CC1=O ?
PKA-R1A act: -6; PKA-R2B activ: -2; NR2E3 ag-1: 1; Rev-erbA mod: 17; PG9 Ab binder: -8; NR2E3 ag-2: -38
